*1 amine or outer side, *2 acyl side, *3 side chain or, on linkers, in order; H or OH if unused. Where a SMILES comes first, the peptide text is derived from it. Bridges are numbered along the chain shown (N, C = ends). [ ]: non-standard residue; d: D form. X1 = O=C(CC[C@H](N[*:1])C(=O)[*:2])CN[*:3]; X4 = O=C([C@@H](N[*:1])C(O)c1ccccc1)[*:2]; X5 = O=C(CN[*:3])C[C@H](N[*:1])C(=O)[*:2]; pY = N[C@@H](Cc1ccc(OP(=O)(O)O)cc1)C(=O)O; hPhe = N[C@@H](CCc1ccccc1)C(=O)O; Tic = O=C(O)[C@@H]1Cc2ccccc2CN1; Nle = CCCC[C@H](N)C(=O)O; CO = O=C([*:1])[*:2]
Key:
[1] = target: T1, Tyrosine-protein phosphatase non-receptor type 6 (Homo sapiens, UniProt P29350); assay: Dissociation constant for the interaction with the GST-N-SH2 domain of SHP-1
T1 sequence (P29350 whole entry, the tested form may be a part): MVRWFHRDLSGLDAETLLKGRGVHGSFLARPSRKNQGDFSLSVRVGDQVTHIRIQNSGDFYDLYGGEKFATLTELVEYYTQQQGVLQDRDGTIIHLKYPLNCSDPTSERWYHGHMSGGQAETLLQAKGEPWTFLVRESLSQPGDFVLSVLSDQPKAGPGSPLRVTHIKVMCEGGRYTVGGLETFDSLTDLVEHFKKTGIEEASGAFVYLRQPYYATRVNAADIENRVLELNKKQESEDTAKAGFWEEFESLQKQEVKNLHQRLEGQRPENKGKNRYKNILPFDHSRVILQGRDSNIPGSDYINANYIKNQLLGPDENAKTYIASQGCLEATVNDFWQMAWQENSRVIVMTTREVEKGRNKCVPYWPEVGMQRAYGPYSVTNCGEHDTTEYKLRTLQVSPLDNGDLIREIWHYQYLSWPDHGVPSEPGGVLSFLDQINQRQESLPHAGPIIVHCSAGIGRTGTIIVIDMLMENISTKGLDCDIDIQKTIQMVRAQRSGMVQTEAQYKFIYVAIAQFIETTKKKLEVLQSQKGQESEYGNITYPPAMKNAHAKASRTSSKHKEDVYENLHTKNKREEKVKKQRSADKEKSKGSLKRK
How it was run: (§1)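 SPR at room temperature in 10 mM Hepes pH 7.4, 150 mM NaCl, 3.4 mM EDTA, 0.005% Tween20. Biotinylated peptides captured on the chip to 20-40 RU. FPLC-purified GST-SHP-1 N-SH2 was injected 5 min at 30 µL/min, then dissociation was followed. Blank flow cell subtracted. Equilibrium RU vs domain concentration was fit to a one-site hyperbola for Kd.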

[2] = target: T1, Tyrosine-protein phosphatase non-receptor type 6; assay: Concentration required to stimulate SHP-1 enzymatic activity by 50%
How it was run: (§2)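 SHP-1 activity on p-nitrophenyl phosphate (10 mM) in 50 mM Hepes pH 7.4, 50 mM NaCl, 1 mM EDTA, 1 mM TCEP with 0-500 µM peptide. Enzyme (0.5 µg) added last, 30 min at room temperature, stopped with 1 M NaOH, A405 read. Activity relative to no-peptide enzyme. Duplicates, mean of three independent experiments. Not active: maximal activity ≤0.4 relative to Ros pY2267.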

[3] = target: T1, Tyrosine-protein phosphatase non-receptor type 6; assay: Dissociation constant for the interaction with the GST-N-SH2 domain of SHP-1; nb is no binding; how it was run: as §1
[4] = target: T1, Tyrosine-protein phosphatase non-receptor type 6; assay: Concentration required to stimulate SHP-1 enzymatic activity by 50%; not active; how it was run: as §2

SMILES | Kd [1] [µM] | EC50 ([2]; read-out: EC50) [µM] | Kd [3] | EC50 [4] | EC50 [2]
CC(C)C[C@H](NC(=O)[C@@H](NC(=O)[C@H](CCc1ccccc1)NC(=O)[C@H](Cc1ccc(OP(=O)(O)O)cc1)NC(=O)[C@H](CC(N)=O)NC(=O)[C@H](CC(C)C)NC(=O)CNC(=O)[C@@H](N)CCC(=O)O)C(C)C)C(N)=O (H-EGLN[pY][hPhe]VL-NH2) | 0.9 | 140 |  |  | 
CC[C@H](C)[C@H](NC(=O)[C@@H]1Cc2ccccc2CN1C(=O)[C@H](Cc1ccc(OP(=O)(O)O)cc1)NC(=O)[C@H](CC(N)=O)NC(=O)[C@H](CC(C)C)NC(=O)CNC(=O)[C@@H](N)CCC(=O)O)C(=O)N1Cc2ccccc2C[C@H]1C(N)=O (H-EGLN[pY][Tic]I[Tic]-NH2) |  |  | Not Active | Not Active | 
CSCC[C@@H]1NC(=O)[C@H](Cc2ccc(OP(=O)(O)O)cc2)NC(=O)[C@@H](NC(=O)[C@H](CC(C)C)NC(=O)CNC(=O)[C@@H](N)CCC(=O)O)CCCCNC(=O)NCC(=O)CC[C@@H](C(=O)N[C@@H](CC(C)C)C(=O)O)NC1=O (H-EGLK[pY]M[X1]L-OH; linker 4-7 via CO) | 0.21 |  |  |  | Not Active
CSCC[C@H](NC(=O)[C@H](Cc1ccc(OP(=O)(O)O)cc1)NC(=O)[C@H](CC(N)=O)NC(=O)[C@H](CC(C)C)NC(=O)CNC(=O)[C@@H](N)CCC(=O)O)C(=O)N[C@H](C(=O)N[C@@H](CC(C)C)C(N)=O)C(C)C (H-EGLN[pY]MVL-NH2) | 1.44 | 160 |  |  | 
CCCC[C@H](NC(=O)[C@H](Cc1ccc(OP(=O)(O)O)cc1)NC(=O)[C@H](CC(N)=O)NC(=O)[C@H](CC(C)C)NC(=O)CNC(=O)[C@@H](N)CCC(=O)O)C(=O)N[C@H](C(=O)N[C@@H](Cc1ccccc1)C(N)=O)C(C)C (H-EGLN[pY][Nle]VF-NH2) | 0.23 | 60 |  |  | 
CC(C)C[C@H](NC(=O)[C@@H](NC(=O)[C@@H](NC(=O)[C@H](Cc1ccc(OP(=O)(O)O)cc1)NC(=O)[C@H](CC(N)=O)NC(=O)[C@H](CC(C)C)NC(=O)CNC(=O)[C@@H](N)CCC(=O)O)C(C)c1ccccc1)C(C)C)C(N)=O (stereo in doubt; 5b) | 0.16 | 220 |  |  | 
CSCC[C@@H]1NC(=O)[C@H](Cc2ccc(OP(=O)(O)O)cc2)NC(=O)[C@@H](NC(=O)[C@H](CC(C)C)NC(=O)CNC(=O)[C@@H](N)CCC(=O)O)CCCCNC(=O)NCC(=O)C[C@@H](C(=O)N[C@@H](CC(C)C)C(=O)O)NC1=O (H-EGLK[pY]M[X5]L-OH; linker 4-7 via CO) | 0.11 |  |  | Not Active | 
CSCC[C@H](NC(=O)[C@H](Cc1ccc(OP(=O)(O)O)cc1)NC(=O)[C@H](CC(N)=O)NC(=O)[C@H](CC(C)C)NC(=O)CNC(=O)[C@@H](N)CCC(=O)O)C(=O)N[C@H](C(=O)N[C@H](C(N)=O)C(O)c1ccccc1)C(C)C (stereo partly specified) (H-EGLN[pY]MV[X4]-NH2) | 0.29 | 85 |  |  | 
CC(C)C[C@H](NC(=O)[C@@H](NC(=O)[C@@H](NC(=O)[C@H](Cc1ccc(OP(=O)(O)O)cc1)NC(=O)[C@H](CC(N)=O)NC(=O)[C@H](CC(C)C)NC(=O)CNC(=O)[C@@H](N)CCC(=O)O)C(O)c1ccccc1)C(C)C)C(N)=O (stereo partly specified) (H-EGLN[pY][X4]VL-NH2) | 1.08 | 220 |  |  | 

Results, then the molecule that gave them:

Kd [1] [µM] | EC50 ([2]; read-out: EC50) [µM] | Kd [3] | EC50 [4] | EC50 [2] | SMILES
0.69 | 70 |  |  |  | CC(C)C[C@H](NC(=O)[C@@H](NC(=O)[C@H](Cc1ccccc1)NC(=O)[C@H](Cc1ccc(OP(=O)(O)O)cc1)NC(=O)[C@H](CC(N)=O)NC(=O)[C@H](CC(C)C)NC(=O)CNC(=O)[C@@H](N)CCC(=O)O)C(C)C)C(N)=O (H-EGLN[pY]FVL-NH2)
 |  | Not Active | Not Active |  | CSCC[C@@H]1NC(=O)[C@H](Cc2ccc(OP(=O)(O)O)cc2)NC(=O)[C@@H](NC(=O)[C@H](CC(C)C)NC(=O)CNC(=O)[C@@H](N)CCC(=O)O)CCCCNC(=O)CC[C@@H](C(=O)N[C@@H](CC(C)C)C(=O)O)NC1=O (H-EGLK[pY]MEL-OH; lactam 4-7)
0.24 | 50 |  |  |  | CC(C)C[C@H](NC(=O)[C@@H](NC(=O)[C@@H](NC(=O)[C@H](Cc1ccc(OP(=O)(O)O)cc1)NC(=O)[C@H](CC(N)=O)NC(=O)[C@H](CC(C)C)NC(=O)CNC(=O)[C@@H](N)CCC(=O)O)C(C)c1ccccc1)C(C)C)C(N)=O (stereo in doubt; 5a)
1 | 140 |  |  |  | CSCC[C@H](NC(=O)[C@H](Cc1ccc(OP(=O)(O)O)cc1)NC(=O)[C@H](CC(N)=O)NC(=O)[C@H](CC(C)C)NC(=O)CNC(=O)[C@@H](N)CCC(=O)O)C(=O)N[C@H](C(=O)N[C@@H](Cc1ccccc1)C(N)=O)C(C)C (H-EGLN[pY]MVF-NH2)

From ChEMBL document CHEMBL1142704, “Design and biological evaluation of linear and cyclic phosphopeptide ligands of the N-terminal SH2 domain of protein tyrosine phosphatase SHP-1” (J Med Chem, 2005)
